From PubChem
Compounds with a hit are over-represented: about 1.6% of the library has one in this group of screens.
STEP inh: blocks human striatal-enriched tyrosine phosphatase | P54829 | recombinant STEP, OMFP fluorogenic substrate, fluorescence | inhibition, % at 20 µM | hit rate 0.25% among 360,000 | AID 588621;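 active = inhibition at 20 µM, scaled per plate between control wells, above about 37%, limit read from the data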;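 note: 0% = DMSO with enzyme and substrate and 100% = substrate only without enzyme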
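Assay system: isolated STEP enzyme / Timing: 20 min at room temperature, dark / Doses: 20 µM, 1% DMSO / Technique: fluorescence intensity, excitation 480 nm, emission 540 nm / Reagent: fluorogenic phosphatase substrate OMFP at 25 µM final / Measure: percent inhibition scaled to no-enzyme and uninhibited-enzyme controls, plate-pattern corrected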
SUMO1-SIM PPI: modulators of human SUMO1-mediated protein-protein interactions. SUMO1 binding to a labelled peptide, TR-FRET, 1 h. inhibition, % at 20 µM. hit rate 0.33% among 360,000; in the data active = inhibition above about 37%
CFTR F508del cor: CFTR F508del correction in bronchial cells. CFBE cells, YFP halide quenching; stimulated with forskolin plus potentiator P3; % fluorescence drop versus neutral controls. hit rate 0.36% among 350,000. activity (quench increase), % at 7.58 µM;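 active = mean added fluorescence quench of at least 8% versus neutral control, with both replicates also reaching 8%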;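 note: cells transiently co-express mutant CFTR-F508del with the halide-sensitive YFP; corrector assay measuring rescue of mutant channel to the surface after 24 h compound exposure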
LMPTP block: LMPTP (human) inhibition | inhibition, % at 20 µM | AID 651560 | recombinant LMPTP-A, OMFP fluorogenic substrate, fluorescence intensity | hit rate 0.22% among 360,000;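 active = compounds that cut the enzyme signal by at least half of the control window in the single-dose screen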;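 note: plate controls were DMSO wells with enzyme plus substrate for no effect and substrate without enzyme for full effect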
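Material: LMPTP-A; amount: 0.625 nM enzyme; doses: single 20 µM dose; times: reaction 50 min, room temperature, dark; technique: fluorescence intensity of OMFP turnover product; benchmarks: no-enzyme and uninhibited controls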
Scp-1 inhibitor: inhibitors of human Scp-1 phosphatase; Q9GZU7; Recombinant Scp1, phosphopeptide, malachite green phosphate absorbance; inhibition, % at 20 µM; hit rate 0.88% among 340,000; AID 493091;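 active = inhibition above about 50% at 20 µM, limit read from the data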;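 note: plate controls were DMSO wells with enzyme for no effect and wells lacking enzyme for full effect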
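Incubation: 45 min enzyme reaction at room temperature / System: truncated SCP-1 phosphatase (76-261aa) / Reagent: Phospho 17-mer peptide substrate / Buffer or medium: Acidic Tris acetate buffer with magnesium and detergent / Signal: absorbance at 630 nm / Doses: one concentration, 20 µM, with 1.0% DMSO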
DNMT1 block: DNMT1 (human) enzyme inhibition; P26358; DNMT1 molecular beacon, Hinp1I cleavage, fluorescence; inhibition (reported as % activation of signal), % at 10 µM; hit rate 0.83% among 360,000; AID 588458; in the data active = inhibition above about 50%
Target sequence (P26358 504-1616 limits assumed): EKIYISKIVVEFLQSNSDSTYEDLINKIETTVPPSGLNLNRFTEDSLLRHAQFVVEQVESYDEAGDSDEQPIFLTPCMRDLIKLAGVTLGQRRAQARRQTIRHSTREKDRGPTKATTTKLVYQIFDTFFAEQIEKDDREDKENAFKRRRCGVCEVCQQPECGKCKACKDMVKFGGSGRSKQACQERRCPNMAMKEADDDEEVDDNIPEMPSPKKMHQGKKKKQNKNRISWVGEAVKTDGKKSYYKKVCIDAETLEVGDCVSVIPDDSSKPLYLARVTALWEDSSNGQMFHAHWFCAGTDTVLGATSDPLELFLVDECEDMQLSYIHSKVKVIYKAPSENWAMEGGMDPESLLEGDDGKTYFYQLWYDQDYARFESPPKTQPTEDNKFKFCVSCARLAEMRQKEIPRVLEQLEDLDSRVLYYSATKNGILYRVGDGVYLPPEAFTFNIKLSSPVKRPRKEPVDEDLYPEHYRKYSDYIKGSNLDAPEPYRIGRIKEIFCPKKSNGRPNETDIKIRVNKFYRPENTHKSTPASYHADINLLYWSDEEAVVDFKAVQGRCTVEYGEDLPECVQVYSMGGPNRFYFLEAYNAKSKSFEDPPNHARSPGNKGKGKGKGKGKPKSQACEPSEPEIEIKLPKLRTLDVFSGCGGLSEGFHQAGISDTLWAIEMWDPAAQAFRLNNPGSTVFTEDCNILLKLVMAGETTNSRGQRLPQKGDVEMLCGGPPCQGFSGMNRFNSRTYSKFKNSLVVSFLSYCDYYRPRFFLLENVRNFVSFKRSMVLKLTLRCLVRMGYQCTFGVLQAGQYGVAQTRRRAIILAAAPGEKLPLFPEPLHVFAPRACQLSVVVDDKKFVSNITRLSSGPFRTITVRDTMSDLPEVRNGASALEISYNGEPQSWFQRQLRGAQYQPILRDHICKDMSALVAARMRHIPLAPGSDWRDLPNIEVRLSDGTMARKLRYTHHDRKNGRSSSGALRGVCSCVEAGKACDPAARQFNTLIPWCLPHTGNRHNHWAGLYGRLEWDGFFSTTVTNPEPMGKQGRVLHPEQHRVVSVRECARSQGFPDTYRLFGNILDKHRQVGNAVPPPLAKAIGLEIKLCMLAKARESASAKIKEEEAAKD
Active calls of the source: *; · = no result shown.

SMILES | STEP inh | SUMO1-SIM PPI | CFTR F508del cor | LMPTP block | Scp-1 inhibitor | DNMT1 block
Cc1cc(-c2cc(NC=O)c3ncc(-c4cccc(C(=O)NCCN(C)C)c4)n3c2)cc(C)c1O | 6 | 48* | 1 | -13 | · | -4
CSc1nsc(/C=C/Nc2ccc(F)cc2F)c1C#N | 5 | -5 | · | 1 | -1 | -29
CC1(C)CCN2CCC(C)(C)c3c(O)ccc1c32 | -17 | -15 | 38* | -3 | 5 | 19
O=C(O)C(O)Cc1c[nH]c2ccccc12 (stereo unspecified) | 2 | 7 | 1 | -1 | 10 | 0
CCN1C(=O)/C(=C/C=C2\C=CN(CC)c3ccccc32)SC1=S | 4 | -17 | · | 6 | 4 | -6
Cc1ccc(S(=O)(=O)Nc2cccc3c2O[C@@H](CN(C)C(=O)Nc2ccccc2)[C@H](C)CN([C@H](C)CO)C3=O)cc1 | · | · | -2 | · | · | ·
CCN1C(=O)c2ccccc2Sc2ccc(C(=O)O)cc21 | -2 | 5 | -1 | -2 | -13 | 0
Cc1cccc(C)c1OCc1nc2ccccc2c(=O)n1/N=C/c1ccc(OCC(=O)O)cc1 | -2 | -1 | · | -1 | 3 | -6
CC(C)C[C@@H](CNCC(=O)[C@H](CC(C)C)NC(=O)c1[nH]cnc1C(=O)N[C@@H](C)CN)NC(=O)c1nc[nH]c1C(=O)N[C@@H](Cc1ccccc1)C(=O)O | -1 | 1 | 1 | -2 | 15 | 4
FC(F)(F)C1=Nc2cccc3cccc(c23)N1 | 18 | 117* | 0 | 87* | -1 | 108*
Cc1ccc(OCc2nnc(SCC(N)=O)n2N)cc1 | -3 | 44* | 1 | -1 | -4 | -1
O=C(C[C@H]1C[C@H]2c3cc(NC(=O)NC4CCCC4)ccc3O[C@H]2[C@@H](CO)O1)NCCN1CCCCC1 | · | · | 4 | · | · | ·
Cc1ccc(C)c(NC(=O)CSc2n[nH]c(-c3ccccn3)n2)c1 | 1 | -2 | 0 | 0 | -1 | 2
Nc1ccc2nc(CCCCCCCCc3nc4ccc(N)cc4[nH]3)[nH]c2c1 | 2 | -2 | -2 | 65* | -3 | -14
O=c1ccc2[n+]([O-])c3ccc(O)cc3oc-2c1 | 11 | 2 | 23* | 3 | 31 | 58*
O=C(Nc1ccc(Cl)c(Cl)c1)N[C@@H]1CC[C@H](CCn2cc(C3CCCCC3)nn2)O[C@@H]1CO | · | · | 4 | · | · | ·
CC(C)Nc1nc(Nc2ccc(C#N)cc2)c2sccc2n1 | 0 | 8 | 8.1* | 44 | · | 0
COC(=O)c1[nH]c2c(c1C)C(=O)CC(c1cccc(OC)c1)C2 (stereo unspecified) | 1 | 1 | 8.4* | 1 | 4 | -2
O=C(NCC[C@@H]1CC[C@@H](NS(=O)(=O)c2cccc(F)c2)[C@H](CO)O1)C1CCCCC1 | · | · | -5 | · | · | ·
O=c1[nH]c(Nc2ccccc2Cl)cc2ccccc12 | 10 | 28 | -1 | 9 | -6 | 85*
N=C(N)c1ccc(OCCCCCOc2ccc(C(=N)N)cc2)cc1 | -3 | -65 | 3 | 58* | -9 | 20
C[C@@H](NC(=O)C[C@@H]1C[C@@H]2c3cc(NC(=O)c4cccnc4)ccc3O[C@@H]2[C@@H](CO)O1)c1ccccc1 | · | · | -3 | · | · | ·
C[C@@H]1CN([C@@H](C)CO)S(=O)(=O)c2ccc(C#Cc3ccccc3)cc2O[C@H]1CN(C)C | · | · | -1 | · | · | ·
C[C@@H]1CN([C@H](C)CO)S(=O)(=O)c2ccc(C3=CCCCC3)cc2O[C@H]1CN(C)C(=O)C1CCCCC1 | · | · | -2 | · | · | ·
Cc1cccc(C(=O)Oc2c(Br)cc(Br)cc2/C=N/NC(=O)c2ccncc2)c1 | 0 | 1 | 6 | 0 | -7 | 1
SMILES | STEP inh | SUMO1-SIM PPI | CFTR F508del cor | LMPTP block | Scp-1 inhibitor | DNMT1 block
Cc1nc2ccc(NC(=O)N3CCCCC3)cc2nc1C | -4 | -3 | · | 0 | -4 | 3
COc1ccc(S(=O)(=O)Nc2ccc3c(c2)[C@@H]2C[C@@H](CC(=O)N(C)C)O[C@@H](CO)[C@@H]2O3)cc1 | · | · | -1 | · | · | ·
O=C(Nc1ccc2c(c1)C(=O)NC2=O)c1ccc2ncsc2c1 | -4 | 42* | 0 | 0 | -10 | -1
CCN[C@H]1CN(CCCOC)S(=O)(=O)c2sc(S(N)(=O)=O)cc21 | -5 | 7 | 10* | -2 | -6 | 3
O=C(CN1CCN(S(=O)(=O)c2ccc(F)cc2)CC1)c1ccc(O)c(O)c1 | 2 | -2 | -5 | 66* | -2 | 2
CN(C)c1ccc(C=c2c3ccccc3n3c2cc(-c2ccccc2)[n+]3C)cc1 | 11 | -61 | -9 | 89* | 10 | 29
Cc1cc(Br)cc(/C=N/NC(=O)c2ccc3c(c2)OCO3)c1O | 2 | -2 | 9.3* | 5 | 2 | 48
Cc1ccc(-c2cccc(-c3cc(=O)oc4ccc(C(C)(C)C)cc34)c2)cc1 | 3 | -2 | 8.7* | 2 | -1 | 17
O=C(Nc1ccc(Br)cn1)c1cccc2ccccc12 | -2 | -8 | 14* | 1 | -3 | 2
C[C@@H]1CN([C@H](C)CO)C(=O)c2cc(-c3cccc(F)c3)cnc2O[C@H]1CN(C)Cc1ccccn1 | · | · | 1 | · | · | ·
Cc1ccc(OCC(=O)Nc2ccc(CN3CCCCC3)cc2)c(C)c1 | -1 | -6 | 8.3* | 4 | 7 | 3
Cn1cc(C(=O)N/N=C/c2ccc3c(c2)OCO3)c2ccccc21 | 0 | -13 | 9.1* | 0 | 5 | -3
O=c1c2ccccc2sn1-c1ccccc1 | 1 | -1 | · | 0 | 65* | 1
COc1ccccc1Nc1nn2c(=O)c3ccc(C(=O)NCc4cccnc4)cc3nc2s1 | 3 | 47* | · | 2 | · | 51*
Cc1ccc(NC(=O)C(=O)NCCCN2CCCC2=O)cc1 | -1 | 0 | -2 | 0 | 2 | 1
COc1cc(NC(=O)c2cccs2)c(C(=O)OCC(=O)NCc2ccco2)cc1OC | 2 | 16 | · | 5 | 26 | 12
N=C1CCC(=N)c2c1c(O)c1ccccc1c2O | 6 | 44* | · | 31 | 42 | 76*
C[C@H](CO)N1C[C@H](C)[C@@H](CN(C)Cc2ccccc2)Oc2ncc(-c3ccccc3F)cc2C1=O | · | · | 1 | · | · | ·
COc1cc(C(=O)Nc2ccccc2C(=O)Nc2ccccn2)cc(OC)c1OC | 1 | 4 | 13* | -1 | -6 | -1
